Measurements from different studies.
Compare with care: the assays were run in different laboratories.
Target: Serine/threonine-protein kinase 4 (STK4, Homo sapiens, UniProt Q13043)
Sequence (Q13043 1-487, as in one of the studies): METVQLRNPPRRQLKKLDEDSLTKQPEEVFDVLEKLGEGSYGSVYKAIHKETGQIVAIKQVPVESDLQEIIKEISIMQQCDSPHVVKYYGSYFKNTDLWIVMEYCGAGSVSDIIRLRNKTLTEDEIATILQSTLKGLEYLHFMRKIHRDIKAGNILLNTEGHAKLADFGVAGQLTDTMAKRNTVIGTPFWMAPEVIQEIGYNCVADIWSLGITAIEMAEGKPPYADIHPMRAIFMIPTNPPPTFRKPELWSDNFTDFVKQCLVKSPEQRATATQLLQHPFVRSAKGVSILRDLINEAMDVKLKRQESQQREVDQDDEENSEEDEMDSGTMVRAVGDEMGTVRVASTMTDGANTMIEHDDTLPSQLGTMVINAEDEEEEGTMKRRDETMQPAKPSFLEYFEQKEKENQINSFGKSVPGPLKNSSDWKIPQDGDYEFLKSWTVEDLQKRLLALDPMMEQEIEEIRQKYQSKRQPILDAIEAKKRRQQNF

Structure (SMILES) | read-out | action | technique | tested at | measurement | result
CCCCC(=O)Nc1ccc(-c2ccc3ncn(CCC)c(=O)c3c2)cn1 | binding |  | competition with immobilised ligand | 0.5 µM | remaining binding | 95%
Cc1cc(O)c(-c2ccc([C@@H](C)CN(C)C)cc2)c2c1[nH]c(=O)c1sccc12 | enzyme activity | inhibitor |  | 0.1 µM | inhibition | -0.517%
CO[C@@H]1[C@H](N(C)C(=O)c2ccccc2)C[C@H]2O[C@]1(C)n1c3ccccc3c3c4c(c5c6ccccc6n2c5c31)C(=O)NC4 | enzyme activity | inhibitor |  | 1 µM | inhibition | 78%
C1=C/COCc2cc(ccc2OCCN2CCCC2)Nc2nccc(n2)-c2cccc(c2)COC/1 | cell-free assay |  |  | 0.1 µM | remaining signal | 100%
C#Cc1cc(-c2cc(Nc3nc(N[C@@H](C)c4ccc(F)cn4)ncc3Cl)n[nH]2)ccc1C=O | enzyme activity | inhibitor |  | 0.2 µM | inhibition | 54.5%
CN1CCN(C(=O)c2ccc(NC(=O)Nc3ccc(N(C)c4ccnc(Nc5ccc(CS(C)(=O)=O)cc5)n4)cc3)cc2)CC1 | binding |  | competition with immobilised ligand | 1 µM | remaining binding | 96%
C=CC(=O)N1CCC([C@@H]2CCNc3c(C(N)=O)c(-c4ccc(Oc5ccccc5)cc4)nn32)CC1 | enzyme activity | inhibitor |  | 1 µM | inhibition | 0%
COc1ccc2[nH]c3c4[nH]c5ccc(OC)cc5c4c4c(c3c2c1)C(=O)NC4=O | binding |  | competition with immobilised ligand | 1 µM | remaining binding | 100%
COc1ccc2oc(-c3ccc4nc(N)oc4c3)c/c(=N\c3ccccc3NC(=O)CCN)c2c1 | binding |  |  | 1 µM | remaining binding | 111%
